Measured values collected from several papers.
Compare with care: the assays were run in different laboratories.
Target: Serine/threonine-protein kinase Nek11 (NEK11, Homo sapiens, UniProt Q8NG66)
Residues used in one study (Q8NG66 1-645): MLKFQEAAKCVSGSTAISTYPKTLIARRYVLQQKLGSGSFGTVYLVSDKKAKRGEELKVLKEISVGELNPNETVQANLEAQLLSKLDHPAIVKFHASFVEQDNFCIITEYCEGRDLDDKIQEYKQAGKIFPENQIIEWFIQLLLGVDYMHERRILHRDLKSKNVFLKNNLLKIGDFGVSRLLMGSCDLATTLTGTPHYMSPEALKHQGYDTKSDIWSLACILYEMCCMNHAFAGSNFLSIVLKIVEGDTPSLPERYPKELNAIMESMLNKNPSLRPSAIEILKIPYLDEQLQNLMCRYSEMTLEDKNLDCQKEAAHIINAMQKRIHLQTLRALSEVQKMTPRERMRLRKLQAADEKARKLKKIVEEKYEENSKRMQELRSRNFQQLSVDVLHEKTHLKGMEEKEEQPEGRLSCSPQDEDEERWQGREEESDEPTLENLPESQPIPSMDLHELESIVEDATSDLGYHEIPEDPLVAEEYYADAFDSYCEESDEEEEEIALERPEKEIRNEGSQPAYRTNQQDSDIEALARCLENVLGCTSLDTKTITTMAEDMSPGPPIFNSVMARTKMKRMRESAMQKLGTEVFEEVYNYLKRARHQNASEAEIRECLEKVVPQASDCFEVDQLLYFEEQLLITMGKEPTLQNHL

Cc1ccc(C(=O)Nc2ccc(CN3CCN(C)CC3)c(C(F)(F)F)c2)cc1C#Cc1cnc2cccnn12  remaining activity (enzyme activity, inhibitor; 23.5 nM): 83%
O=C1NC(=O)c2cc(Nc3ccc(F)cc3)c(Nc3ccc(F)cc3)cc21  remaining signal (cell-free assay; 0.5 µM): 103%
CNC(=O)c1cc(Oc2ccc(NC(=O)Nc3ccc(Cl)c(C(F)(F)F)c3)cc2)ccn1  inhibition (enzyme activity, inhibitor; 10 µM): 28%
N#CCCc1ccc2c(c1)-c1[nH]c3ccc([N+](=O)[O-])cc3c1CC(=O)N2  remaining signal (cell-free assay; 0.5 µM): 101%
Cc1ccc(Nc2nccc(N(C)c3ccc4c(C)n(C)nc4c3)n2)cc1S(N)(=O)=O  inhibition (enzyme activity, inhibitor; 0.3 µM): -9%
CS(=O)(=O)N1CCCC(NC(=O)[C@H](CCC2CCCCC2)NC(=O)c2ccc(CNc3ncnc4c3nnn4-c3ccccc3)cc2)C1 (some centres unmarked)  remaining binding (cell-free assay, competition with immobilised ligand; 0.1 µM): 100%
CCN(CC)CCNC(=O)c1c(C)[nH]c(/C=C2\C(=O)Nc3ccc(F)cc32)c1C  inhibition (enzyme activity, inhibitor; 10 µM): 46%
O=C(Nc1cnn(-c2csc(C(=O)NC3COC3)c2)c1)Nc1ccccc1Cl  remaining activity (enzyme activity, inhibitor; 5 µM): 145%
CN([C@@H]1CCc2c(CC(=O)O)c3ccccc3n2C1)S(=O)(=O)c1ccc(F)cc1  remaining binding (cell-free assay, competition with immobilised ligand; 1 µM): 100%
Clc1ccc(Nc2nnc(Cc3ccncc3)c3ccccc23)cc1  remaining signal (cell-free assay; 0.5 µM): 87%
Nc1ncnc2occ(-c3ccc(NC(=O)Nc4cc(C(F)(F)F)ccc4F)cc3)c12  remaining signal (cell-free assay, inhibitor; 20 µM): 9.3%
CCCOc1ccc(OC)c(F)c1C(=O)c1ccc(C(=O)N[C@@H]2CNC[C@H]2NC(=O)c2ccc3[nH]ncc3c2)cc1  remaining activity (enzyme activity, inhibitor; 10 µM): 45%
CC1=C(C#N)C(c2ccc3c(c2)c(NC(=O)c2ccccc2C)nn3C)C(C#N)=C(C)N1  remaining binding (cell-free assay, competition with immobilised ligand; 1 µM): 96%
Cc1cc(NC(=O)c2cccc3cc(-c4cccc5[nH]nc(N)c45)ccc23)ccc1F  activity vs control (enzyme activity, inhibitor; 0.1 µM): 91%
O=C(O)[C@H]1[C@H](Cn2nnc3ccccc3c2=O)CC[C@@H]1C(=O)c1ccc(OCCC2CCOCC2)cc1  remaining binding (cell-free assay, competition with immobilised ligand; 1 µM): 100%
COc1cc2ncnc(Nc3ccc(F)c(Cl)c3)c2cc1OCCCN1CCOCC1  remaining signal (cell-free assay; 0.5 µM): 109%
NS(=O)(=O)c1cc(NC(=O)C2(c3ccccc3Cl)CC2)ccc1Oc1cccc(Cl)c1  remaining binding (cell-free assay, competition with immobilised ligand; 1 µM): 100%
CC(C)(C)c1nc(-c2cccc(NS(=O)(=O)c3c(F)cccc3F)c2F)c(-c2ccnc(N)n2)s1  remaining activity (enzyme activity, inhibitor, radiometric; 1 µM): 1%
CN1CCN(c2cnc3c(C4CCN(C(=O)c5ccc(OC(F)(F)F)cc5N)CC4)ncnc3c2)CC1  remaining binding (cell-free assay, competition with immobilised ligand; 1 µM): 100%
Cc1sc(C(=O)NC2COC2)cc1-n1cc(NC(=O)Nc2c(F)cccc2Cl)cn1  remaining activity (enzyme activity, inhibitor; 10 µM): 70%
